{"source": "ChEMBL document CHEMBL4052826", "about": "“Design and Synthesis of Novel Reactive Oxygen Species Inducers for the Treatment of Pancreatic Ductal Adenocarcinoma” (J Med Chem, 2018)", "key": {"[1]": {"tested_on": "BXPC-3", "assay": "Induction of reactive oxygen species generation in human BxPC3 cells assessed as upregulation of NQO1 expression at 2 uM after 4 to 24 hrs by Western blot analysis", "assay_type": "functional, cell-based", "how_it_was_run": "(§1)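 Immunoblotting. Cells (4×10^5) in 60 mm dishes were treated, lysed 30 min at 4°C and quantified by BCA. 40 μg protein was run on SDS-PAGE and transferred to PVDF. Primary antibodies (1:1000) incubated overnight at 4°C, then Dylight 800 secondary, with fluorescent scanning. Bands were normalized to GAPDH or actin loading controls. Mean ± SD, three independent experiments, Student's t-test.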"}, "[2]": {"assay": "Induction of compound colloidal behavior"}, "[3]": {"tested_on": "Mus musculus", "assay": "Induction of reactive oxygen species generation in tumor of NOD/SCID mouse xenografted with MIAPaCa2 cells assessed as upregulation of NQO1 expression at 5 mg/kg, ip administered 5 times a week until day 44 by Western blot method", "assay_type": "functional, organism-based"}, "[4]": {"tested_on": "Mus musculus", "assay": "Toxicity in NOD/SCID mouse xenografted with human MIAPaCa2 cells assessed as microscopic changes in kidney at 5 mg/kg, ip administered 5 times a week until day 44 by hematoxylin and eosin staining-based inverted microscopic method", "assay_type": "organism-based", "details": "in vivo", "how_it_was_run": "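Necropsy after the 44-day ip course in MIA PaCa-2 xenograft-bearing NOD/SCID mice: heart, kidney, liver, lung, spleen and pancreas fixed in 10% neutral buffered formalin, paraffin-embedded, sectioned and stained with hematoxylin and eosin. Sections examined by inverted microscope at 20X, compared with vehicle-treated animals.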"}, "[5]": {"tested_on": "Mus musculus", "assay": "Induction of reactive oxygen species generation in tumor of NOD/SCID mouse xenografted with MIAPaCa2 cells assessed as upregulation of HO-1 expression at 5 mg/kg, ip administered 5 times a week until day 44 by Western blot method", "assay_type": "functional, organism-based"}, "[6]": {"tested_on": "Mus musculus", "assay": "Induction of unfolded protein response in tumor of NOD/SCID mouse xenografted with MIAPaCa2 cells assessed as upregulation of GRP78 expression at 5 mg/kg, ip administered 5 times a week until day 44 by Western blot method", "assay_type": "functional, organism-based", "how_it_was_run": "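Dosed ip in 5% DMSO/60% propylene glycol/35% saline, five days on/two off, until day 44, versus vehicle. Tumor lysates immunoblotted with primary antibodies, Dylight 800 secondary, fluorescent scan.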"}, "[7]": {"tested_on": "MIA PaCa-2", "assay": "Inhibition of mtDNA transcription from HSP1 promoter in human MIAPaCa2 cells at 5 times IC50 after 4 hrs by Bru-seq analysis", "assay_type": "functional, cell-based", "how_it_was_run": "(§2)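 Nascent RNA sequencing (Bru-seq): 4×10^6 MIA PaCa-2 cells seeded in 10 cm dishes, treated next day for 4 h with drug or DMSO. Bromouridine (2 mM final) added for the last 30 min. Total RNA taken in TRIZOL; labeled RNA immunocaptured, converted to cDNA libraries and deep sequenced. Signal compared with DMSO-treated cells.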"}, "[8]": {"tested_on": "PANC-1", "assay": "Cytotoxicity against human PANC1 cells assessed as decrease in cell proliferation after 72 hrs by MTT assay", "assay_type": "functional, cell-based", "details": "PANC-1, 72 h", "how_it_was_run": "(§3)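 MTT assay. Cells (3000–8000/well) attached overnight in RPMI1640 with 10% FBS; the GR line was kept with 200 nM gemcitabine. Serial dilutions (30 nM–10 μM for most lines) were applied for 72 h. MTT was added at a final 300 μg/mL for 3 h at 37°C, formazan was dissolved in DMSO and A570 read. Inhibition = (1 − OD treated/OD control) × 100. IC50 given as mean ± SD, three independent experiments.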"}, "[9]": {"tested_on": "MIA PaCa-2", "assay": "Inhibition of mtDNA transcription from LSP promoter in human MIAPaCa2 cells at 5 times IC50 after 4 hrs by Bru-seq analysis", "assay_type": "functional, cell-based", "how_it_was_run": "as §2"}, "[10]": {"tested_on": "MIA PaCa-2", "assay": "Induction of reactive oxygen species generation in human MIAPaCa2 cells assessed as upregulation of NQO1 expression at 2 uM after 4 to 24 hrs by Western blot analysis", "assay_type": "functional, cell-based", "how_it_was_run": "as §1"}, "[11]": {"tested_on": "MIA PaCa-2", "assay": "Antitumor activity against human MIAPaCa2 cells xenografted in NOD/SCID mouse assessed as delay of tumor growth at 5 mg/kg, ip administered 5 times a week until day 44 followed by dose escalation up to 20 mg/kg until day 67", "assay_type": "functional, organism-based", "how_it_was_run": "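Subcutaneous MIA PaCa-2 flank xenografts in NOD/SCID mice, randomized at 65 mm3. Dosing was 5 mg/kg ip in 5% DMSO/60% propylene glycol/35% saline, five days on and two off, to day 44. Two mice per group then continued with the dose gradually raised to 20 mg/kg until day 67. Tumor volume was taken by caliper and body weight monitored.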"}, "[12]": {"tested_on": "PANC-1", "assay": "Induction of reactive oxygen species generation in human PANC1 cells assessed as upregulation of HO-1 expression at 2 uM after 4 to 24 hrs by Western blot analysis", "assay_type": "functional, cell-based", "how_it_was_run": "as §1"}, "[13]": {"tested_on": "MIA PaCa-2", "assay": "Downregulation of Sp3 gene expression in human MIAPaCa2 cells at IC50 to 5 times IC50 after 4 hrs by Bru-seq analysis", "assay_type": "functional, cell-based"}, "[14]": {"tested_on": "MIA PaCa-2", "assay": "Induction of reactive oxygen species generation in human MIAPaCa2 cells assessed as upregulation of NQO1 gene expression after 4 hrs by Bru-seq analysis", "assay_type": "functional, cell-based"}, "[15]": {"assay": "Selectivity index, ratio of IC50 for HPDEC to IC50 for human MIAPaCa2 cells", "how_it_was_run": "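The measurement is MTT cytotoxicity (72 h) in HPV16-E6E7-immortalized HPDE cells and in MIA PaCa-2 cells, both grown in RPMI1640 with 10% FBS. Cells were seeded at 3000–8000/well and attached overnight, then treated with serial dilutions (30 nM–10 μM for most lines). MTT (300 μg/mL final) was added for 3 h at 37°C, formazan was dissolved in DMSO and A570 was read. IC50s are mean ± SD of three experiments; the index is their ratio.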"}, "[16]": {"tested_on": "MIA PaCa-2", "assay": "Cytotoxicity against human MIAPaCa2 cells assessed as decrease in cell proliferation after 72 hrs by MTT assay", "assay_type": "functional, cell-based", "how_it_was_run": "as §3"}, "[17]": {"tested_on": "BXPC-3", "assay": "Induction of unfolded protein response in human BxPC3 cells assessed as upregulation of GRP78 expression at 2 uM by Western blot analysis", "assay_type": "functional, cell-based", "details": "TDE = time-dependent effect", "how_it_was_run": "as §1"}, "[18]": {"tested_on": "MIA PaCa-2", "assay": "Antitumor activity against human MIAPaCa2 cells xenografted in NOD/SCID mouse assessed as tumor volume at 5 mg/kg, ip administered 5 times a week for 48 days (reference value: 1503 +/- 189 mm'3)", "assay_type": "functional", "how_it_was_run": "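MIA PaCa-2 subcutaneous xenografts in NOD/SCID mice, randomized at 75 mm3. Test agent was given at 5 mg/kg five times a week. Gemcitabine was given at 15 mg/kg either once weekly for 48 days or twice weekly for 15 days. Groups were n=3–4. Tumor volume was measured by caliper, given as mean ± SEM, and compared by unpaired t test.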"}, "[19]": {"tested_on": "MIA PaCa-2", "assay": "Antiproliferative activity against human MIAPaCa2 cells xenografted in NOD/SCID mouse at 5 mg/kg, ip administered 5 times a week until day 44 by ki67 staining-based assay", "assay_type": "functional, organism-based"}, "[20]": {"tested_on": "BXPC-3", "assay": "Induction of reactive oxygen species generation in human BxPC3 cells assessed as upregulation of HO-1 expression at 2 uM after 4 to 24 hrs by Western blot analysis", "assay_type": "functional, cell-based", "how_it_was_run": "as §1"}}, "note": "Active and inactive are the calls of the source. The calls are words filed in the database; no cut-off is given here."}
{"molecule": "O=C1C(Nc2ccc(-c3ccccc3)cc2)=CC(=O)c2ncncc21", "values": [{"measurement": "Activity", "setting": "[1]", "value": "inactive"}, {"measurement": "Activity", "setting": "[2]", "value": "Active"}, {"measurement": "Activity", "setting": "[3]", "value": "Active"}, {"measurement": "Activity", "setting": "[4]", "value": "Non-Toxic"}, {"measurement": "Activity", "setting": "[5]", "value": "Active"}, {"measurement": "Activity", "setting": "[6]", "value": "Active"}, {"measurement": "inhibition", "setting": "[7]", "value": "inactive"}, {"measurement": "IC50", "setting": "[8]", "value": 400, "unit": "nM"}, {"measurement": "inhibition", "setting": "[9]", "value": "Active"}, {"measurement": "Activity", "setting": "[10]", "value": "inactive"}, {"measurement": "Activity", "setting": "[11]", "value": "Active"}, {"measurement": "Activity", "setting": "[12]", "value": "inactive"}, {"measurement": "Activity", "setting": "[13]", "value": "inactive"}, {"measurement": "Activity", "setting": "[14]", "value": "Dose-dependent effect"}, {"measurement": "Ratio IC50", "setting": "[15]", "value": 3}, {"measurement": "Activity", "setting": "[16]", "value": "Dose-dependent effect"}, {"measurement": "IC50", "setting": "[16]; MIA PaCa-2, 72 h", "value": 900, "unit": "nM"}, {"measurement": "Activity", "setting": "[17]", "value": "Tde"}, {"measurement": "Activity", "setting": "[18]", "value": 248, "unit": "mm3"}, {"measurement": "Activity", "setting": "[19]", "value": "Active"}, {"measurement": "Activity", "setting": "[20]", "value": "Active"}]}
